Data reported in ChEMBL document CHEMBL3526068, “In vitro investigation of human UDP-glucuronosyltransferase isoforms responsible for tacrolimus glucuronidation: predominant contribution of UGT1A4” (Drug Metab Dispos, 2011).
Blank lines part the entries; values can stand above or below the molecule they belong to.

Assays:
[1] = Drug metabolism in human intestine assessed as glucuronidation after 1 hr by Eadie-Hofstee plot analysis; type: ADME, tissue-based
Summary of the method: (§1)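 Pooled human intestine microsomes were incubated 1 h with tacrolimus at 25–750 μM. Glucuronide formation was measured by LC-MS/MS, and kinetic parameters came from a selected enzyme kinetic model fit. Data are mean ± SD of triplicate determinations from three independent experiments.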

[2] = Drug metabolism in human intestine assessed as glucuronidation at 25 to 750 uM after 1 hr by Eadie-Hofstee plot analysis; type: ADME, tissue-based; summary of the method: as §1
Liver microsome = assay: Drug metabolism in human liver microsomes assessed as glucuronidation at 200 uM after 16 hrs by LC-MS analysis; type: ADME
Summary of the method: (§2)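 Microsomes from human liver, kidney and intestine, or from HEK293 cells overexpressing individual UGT1A or UGT2B enzymes, were prepared by differential centrifugation. They were incubated 16 h at 37°C with 200 μM tacrolimus. Tacrolimus glucuronide was detected by LC-MS/MS (C8 column, ammonium acetate/acetic acid–methanol gradient, positive electrospray), with CsA d4 as a marker.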

[3] = Drug metabolism in human intestine microsomes assessed as glucuronidation at 200 uM after 16 hrs by LC-MS analysis; type: ADME; summary of the method: as §2
[4] = biological target: T1, UDP-glucuronosyltransferase 1A4 (Homo sapiens, UniProt P22310); assay: Activity at human recombinant UGT1A4 assessed as enzyme-mediated tacrolimus glucuronide formation at 200 uM after 16 hrs by LC-MS analysis; type: ADME; summary of the method: as §2
T1 sequence (P22310 whole entry): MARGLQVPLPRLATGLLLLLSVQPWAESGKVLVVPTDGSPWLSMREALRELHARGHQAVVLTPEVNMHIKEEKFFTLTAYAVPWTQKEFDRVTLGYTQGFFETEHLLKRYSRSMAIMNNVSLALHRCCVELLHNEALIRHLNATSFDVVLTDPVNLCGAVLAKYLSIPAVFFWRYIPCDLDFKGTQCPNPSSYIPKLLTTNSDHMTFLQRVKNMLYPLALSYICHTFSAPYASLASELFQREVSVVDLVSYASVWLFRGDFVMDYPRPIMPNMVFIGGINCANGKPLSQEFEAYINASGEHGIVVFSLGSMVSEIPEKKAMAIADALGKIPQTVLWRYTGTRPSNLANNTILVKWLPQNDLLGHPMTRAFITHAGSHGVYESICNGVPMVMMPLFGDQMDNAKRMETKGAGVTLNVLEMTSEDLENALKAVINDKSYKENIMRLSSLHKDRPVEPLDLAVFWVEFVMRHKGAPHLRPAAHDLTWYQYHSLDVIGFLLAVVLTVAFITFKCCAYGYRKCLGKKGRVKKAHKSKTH

[5] = biological target: T2, UDP-glucuronosyltransferase 2B7 (Homo sapiens, UniProt P16662); assay: Drug metabolism in human kidney microsomes assessed as UGT2B7-mediated tacrolimus glucuronide formation at 200 uM after 16 hrs by LC-MS analysis; type: ADME; summary of the method: as §2
T2 sequence (P16662 whole entry): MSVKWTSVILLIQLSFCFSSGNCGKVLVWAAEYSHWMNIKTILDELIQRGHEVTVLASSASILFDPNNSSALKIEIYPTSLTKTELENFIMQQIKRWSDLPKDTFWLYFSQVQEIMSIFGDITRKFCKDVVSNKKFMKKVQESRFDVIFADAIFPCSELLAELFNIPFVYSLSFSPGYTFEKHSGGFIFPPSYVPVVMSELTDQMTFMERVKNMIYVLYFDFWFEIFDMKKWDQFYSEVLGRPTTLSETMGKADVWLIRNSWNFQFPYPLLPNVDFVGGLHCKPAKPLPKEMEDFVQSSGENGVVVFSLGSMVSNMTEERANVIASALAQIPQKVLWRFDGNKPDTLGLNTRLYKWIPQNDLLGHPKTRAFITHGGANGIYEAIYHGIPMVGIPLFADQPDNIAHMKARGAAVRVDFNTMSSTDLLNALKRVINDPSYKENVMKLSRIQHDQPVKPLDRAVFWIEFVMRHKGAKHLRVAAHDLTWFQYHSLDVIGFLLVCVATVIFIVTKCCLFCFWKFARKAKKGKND

UGT1A4*1 = assay: Activity of UGT1A4*1 mutant (unknown origin) overexpressed in HEK293 cells assessed as enzyme-mediated glucuronidation after 1 hr by Eadie-Hofstee plot analysis; type: ADME, cell-based; settings: human, HEK293 cells overexpressing UGT1A4*1
Summary of the method: (§3)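 Tacrolimus at 25–750 μM was incubated 1 h and glucuronide was measured by LC-MS/MS. A kinetic model was fitted, and Vmax was adjusted for UGT1A4 protein content. Data are mean ± SD of triplicates from three independent experiments.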

[6] = Activity of UGT1A4*1 mutant (unknown origin) overexpressed in HEK293 cells assessed as enzyme-mediated glucuronidation at 25 to 750 uM after 1 hr by Eadie-Hofstee plot analysis; type: ADME, cell-based; settings: human, hek293, 1 h; summary of the method: as §3
[7] = biological target: UDP-glucuronosyltransferase 1A4 (Homo sapiens, UniProt P22310, P24T); assay: Activity of UGT1A4*2 mutant (unknown origin) overexpressed in HEK293 cells assessed as enzyme-mediated glucuronidation at 25 to 750 uM after 1 hr by Eadie-Hofstee plot analysis; type: ADME, cell-based; settings: hek293, 1 h; summary of the method: as §3
[8] = biological target: UDP-glucuronosyltransferase 1A4 (Homo sapiens, UniProt P22310, L48V); assay: Activity of UGT1A4*3 mutant (unknown origin) overexpressed in HEK293 cells assessed as enzyme-mediated glucuronidation at 25 to 750 uM after 1 hr by Eadie-Hofstee plot analysis; type: ADME, cell-based; settings: hek293, 1 h; summary of the method: as §3
UGT1A4*4 = assay: Activity of UGT1A4*4 mutant (unknown origin) overexpressed in HEK293 cells assessed as enzyme-mediated glucuronidation after 1 hr by Eadie-Hofstee plot analysis; type: ADME, cell-based; settings: human, HEK293 cells overexpressing UGT1A4*4; summary of the method: as §3
[9] = Activity of UGT1A4*4 mutant (unknown origin) overexpressed in HEK293 cells assessed as enzyme-mediated glucuronidation at 25 to 750 uM after 1 hr by Eadie-Hofstee plot analysis; type: ADME, cell-based; settings: human, hek293, 1 h; summary of the method: as §3
[10] = tested on: C=CC[C@@H]1/C=C(\C)C[C@H](C)C[C@H](OC)[C@H]2O[C@@](O)(C(=O)C(=O)N3CCCC[C@H]3C(=O)O[C@H](/C(C)=C/[C@@H]3CC[C@@H](O)[C@H](OC)C3)[C@H](C)[C@@H](O)CC1=O)[C@H](C)C[C@@H]2OC; assay: Activity of UGT1A4*3 mutant (unknown origin) overexpressed in HEK293 cells assessed as enzyme-mediated glucuronidation after 1 hr by Eadie-Hofstee plot analysis; type: ADME, cell-based, Homo sapiens; summary of the method: as §3
[11] = tested on: C=CC[C@@H]1/C=C(\C)C[C@H](C)C[C@H](OC)[C@H]2O[C@@](O)(C(=O)C(=O)N3CCCC[C@H]3C(=O)O[C@H](/C(C)=C/[C@@H]3CC[C@@H](O)[C@H](OC)C3)[C@H](C)[C@@H](O)CC1=O)[C@H](C)C[C@@H]2OC; assay: Activity of UGT1A4*2 mutant (unknown origin) overexpressed in HEK293 cells assessed as enzyme-mediated glucuronidation after 1 hr by Eadie-Hofstee plot analysis; type: ADME, cell-based, Homo sapiens; summary of the method: as §3

Chain of UDP-glucuronosyltransferase 1A4 (Homo sapiens, UniProt P22310, L48V) (P22310 29-534 L48V limits assumed): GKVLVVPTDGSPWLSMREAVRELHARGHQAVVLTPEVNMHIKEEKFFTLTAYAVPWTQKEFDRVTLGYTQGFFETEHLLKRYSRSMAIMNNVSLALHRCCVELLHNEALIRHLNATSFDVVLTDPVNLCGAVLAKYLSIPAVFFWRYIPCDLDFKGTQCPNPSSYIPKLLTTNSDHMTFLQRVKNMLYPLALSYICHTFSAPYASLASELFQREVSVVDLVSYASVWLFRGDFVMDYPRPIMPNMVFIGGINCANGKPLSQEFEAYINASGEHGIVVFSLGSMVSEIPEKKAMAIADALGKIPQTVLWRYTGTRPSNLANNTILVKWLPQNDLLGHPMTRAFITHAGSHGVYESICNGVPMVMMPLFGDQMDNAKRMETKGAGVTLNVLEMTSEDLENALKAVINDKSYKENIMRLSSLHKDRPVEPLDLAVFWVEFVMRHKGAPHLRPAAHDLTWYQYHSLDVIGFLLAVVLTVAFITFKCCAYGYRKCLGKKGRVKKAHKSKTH
Chain of UDP-glucuronosyltransferase 1A4 (Homo sapiens, UniProt P22310, P24T) (P22310 whole entry P24T): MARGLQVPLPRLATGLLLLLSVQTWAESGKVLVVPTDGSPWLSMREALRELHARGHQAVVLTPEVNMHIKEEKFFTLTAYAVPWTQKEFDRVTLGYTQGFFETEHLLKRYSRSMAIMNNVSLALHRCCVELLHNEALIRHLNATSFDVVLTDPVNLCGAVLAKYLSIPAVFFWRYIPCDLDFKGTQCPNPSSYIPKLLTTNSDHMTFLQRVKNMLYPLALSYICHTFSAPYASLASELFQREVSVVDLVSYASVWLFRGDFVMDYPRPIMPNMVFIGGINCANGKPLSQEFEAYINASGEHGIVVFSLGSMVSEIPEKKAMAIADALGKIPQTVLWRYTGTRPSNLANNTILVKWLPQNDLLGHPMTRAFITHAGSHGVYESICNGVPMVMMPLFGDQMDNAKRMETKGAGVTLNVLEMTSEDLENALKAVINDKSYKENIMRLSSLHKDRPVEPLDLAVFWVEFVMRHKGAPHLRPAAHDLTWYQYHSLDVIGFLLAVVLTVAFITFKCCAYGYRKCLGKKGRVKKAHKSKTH

Km at 1 h [1]: 51.8 µM | Vmax [2]: 0.04 area/min/mg | Drug metabolism (Liver microsome): metabolite_detected | Drug metabolism [3]: metabolite_detected | Drug metabolism [4]: metabolite_detected | Drug metabolism [5]: metabolite_not_detected | Km at 1 h (UGT1A4*1): 91 µM | Vmax [6]: 1.65 area/min/mg | Vmax [7]: 1.65 area/min/mg | Vmax [8]: 2.23 area/min/mg | Km at 1 h (UGT1A4*4): 101 µM | Vmax [9]: 3.14 area/min/mg
Molecule: C=CC[C@@H]1/C=C(\C)C[C@H](C)C[C@H](OC)[C@H]2O[C@@](O)(C(=O)C(=O)N3CCCC[C@H]3C(=O)O[C@H](/C(C)=C/[C@@H]3CC[C@@H](O)[C@H](OC)C3)[C@H](C)[C@@H](O)CC1=O)[C@H](C)C[C@@H]2OC [TACROLIMUS ANHYDROUS]

Molecule: UDP-glucuronosyltransferase 1A4 (Homo sapiens; L48V)
Km [10]: 126 µM

Molecule: UDP-glucuronosyltransferase 1A4 (Homo sapiens; P24T)
Km [11]: 114 µM
